Results reported in ChEMBL document CHEMBL5131398, “Novel nucleocapsid protein-targeting phenanthridine inhibitors of SARS-CoV-2” (Eur J Med Chem, 2022).

Columns and labels:
[1] = test system: SARS-CoV-2; assay: Antiviral activity against Severe acute respiratory syndrome coronavirus 2 infected in African green monkey Vero E6 cells assessed as inhibition of viral cytopathic effect at 0.064 uM incubated for 72 hrs by CCK8 assay relative to control; assay type: functional; set-up: scale not given: the % may be the effect or the level left
[2] = test system: Vero C1008; assay: Cytotoxicity against African green monkey Vero E6 cells assessed as reduction in cell viability incubated for 72 hrs by CCK8 assay; assay type: toxicity, cell-based; settings: chlorocebus sabaeus, vero c1008, 72 h
Outline: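 Vero E6 cells were seeded and grown overnight, then exposed to a range of compound concentrations for 72 h. Viability was read by CCK8. Triplicate.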

[3] = test system: SARS-CoV-2; assay: Antiviral activity against Severe acute respiratory syndrome coronavirus 2 infected in African green monkey Vero E6 cells assessed as inhibition of viral cytopathic effect at 40 uM incubated for 72 hrs by CCK8 assay relative to control; assay type: functional; set-up: scale not given: the % may be the effect or the level left
[4] = test system: SARS-CoV-2; assay: Antiviral activity against Severe acute respiratory syndrome coronavirus 2 infected in African green monkey Vero E6 cells assessed as inhibition of viral cytopathic effect at 0.32 uM incubated for 72 hrs by CCK8 assay relative to control; assay type: functional; set-up: scale not given: the % may be the effect or the level left
[5] = test system: SARS-CoV-2; assay: Antiviral activity against Severe acute respiratory syndrome coronavirus 2 infected in African green monkey Vero E6 cells assessed as inhibition of viral cytopathic effect at 200 uM incubated for 72 hrs by CCK8 assay relative to control; assay type: functional; set-up: scale not given: the % may be the effect or the level left
[6] = test system: SARS-CoV-2; assay: Antiviral activity against Severe acute respiratory syndrome coronavirus 2 infected in African green monkey Vero E6 cells assessed as inhibition of viral cytopathic effect at 8 uM incubated for 72 hrs by CCK8 assay relative to control; assay type: functional; set-up: scale not given: the % may be the effect or the level left
[7] = test system: SARS-CoV-2; assay: Antiviral activity against Severe acute respiratory syndrome coronavirus 2 infected in African green monkey Vero E6 cells assessed as inhibition of viral cytopathic effect at 1.6 uM incubated for 72 hrs by CCK8 assay relative to control; assay type: functional; set-up: scale not given: the % may be the effect or the level left
[8] = test system: SARS-CoV-2; assay: Antiviral activity against Severe acute respiratory syndrome coronavirus 2 infected in African green monkey Vero E6 cells assessed as reduction in viral RNA copies at 3.125 uM incubated for 48 hrs by RT-qPCR analysis relative to control; assay type: functional; set-up: scale not given: the % may be the effect or the level left
[9] = test system: SARS-CoV-2; assay: Antiviral activity against Severe acute respiratory syndrome coronavirus 2 infected in African green monkey Vero E6 cells assessed as reduction in viral RNA copies at 50 uM incubated for 48 hrs by RT-qPCR analysis relative to control; assay type: functional; set-up: scale not given: the % may be the effect or the level left
[10] = test system: SARS-CoV-2; assay: Antiviral activity against Severe acute respiratory syndrome coronavirus 2 infected in African green monkey Vero E6 cells assessed as reduction in viral RNA copies at 6.25 uM incubated for 48 hrs by RT-qPCR analysis relative to control; assay type: functional; set-up: scale not given: the % may be the effect or the level left
[11] = test system: SARS-CoV-2; assay: Antiviral activity against Severe acute respiratory syndrome coronavirus 2 infected in African green monkey Vero E6 cells assessed as inhibition of viral cytopathic effect incubated for 72 hrs by CCK8 assay; assay type: functional, organism-based; settings: Severe acute respiratory syndrome coronavirus 2, Vero C1008, 72 h
[12] = test system: SARS-CoV-2; assay: Antiviral activity against Severe acute respiratory syndrome coronavirus 2 infected in African green monkey Vero E6 cells assessed as reduction in viral RNA copies at 100 uM incubated for 48 hrs by RT-qPCR analysis relative to control; assay type: functional; set-up: scale not given: the % may be the effect or the level left
[13] = test system: SARS-CoV-2; assay: Antiviral activity against Severe acute respiratory syndrome coronavirus 2 infected in African green monkey Vero E6 cells assessed as reduction in viralN-terminal 6-histidine tagged RNA copies at 12.5 uM incubated for 48 hrs by RT-qPCR analysis relative to control; assay type: functional; set-up: scale not given: the % may be the effect or the level left

CCC(CC)COC(=O)[C@H](C)N[P@](=O)(OC[C@H]1O[C@@](C#N)(c2ccc3c(N)ncnn23)[C@H](O)[C@@H]1O)Oc1ccccc1
Activity [1]: 16.557% | CC50 [2]: > 200 µM | Activity [3]: 97.265% | Activity [4]: 22.283% | Activity [5]: 81.893% | Activity [6]: 103.72% | Activity [7]: 56.674%

CCN1Cc2cc(OC)c(OC)cc2-c2cccc(N)c21
Activity [1]: 42.07% | CC50 [2]: > 200 µM | Activity [8]: 45.99% | Activity [9]: 76.41% | Activity [3]: 87.56% | Activity [10]: 53.79% | EC50 [11]: 3.69 µM | Activity [4]: 44.04% | Activity [12]: 72.33% | Activity [13]: 61.27% | Activity [5]: 97.85% | Activity [6]: 73.32% | Activity [7]: 69.61%

CCN1Cc2cc(OC)c(OC)cc2-c2cccc(NC(=O)C(F)(F)F)c21
Activity [1]: 49.07% | CC50 [2]: > 200 µM | Activity [8]: 56.23% | Activity [9]: 68.9% | Activity [3]: 87.41% | Activity [10]: 54.85% | EC50 [11]: 2.18 µM | Activity [4]: 66.95% | Activity [12]: 97.83% | Activity [13]: 68.79% | Activity [5]: 99.6% | Activity [6]: 82.36% | Activity [7]: 84.14%
